# Published values pooled from the literature.
# Target: Phosphatidylinositol 4-kinase beta (PI4KB, Homo sapiens, UniProt Q9UBF8)
SMILES,effect on,technique,tested at,remaining binding [%]
CCN1CCN(Cc2ccc(C(=O)Nc3ccc(C)c(Oc4ccc5c(c4)CC(=O)N5)c3)cc2C(F)(F)F)CC1,binding,competition with immobilised ligand,1 µM,100
CCOC(=O)c1cc2cc(-c3cc(C(=O)NCc4ccc(C(=O)O)cc4)nn3C)ccc2[nH]1,cell-free assay,competition with immobilised ligand,0.1 µM,79
O=C(c1ccc(Nc2ncc(Cl)c(-c3cc4ccccc4s3)n2)cc1)N1CCC(N2CCCC2)CC1,binding,competition with immobilised ligand,1 µM,76
CSc1cccnc1N1CCN(Cc2nc3ccccc3[nH]2)CC1,cell-free assay,competition with immobilised ligand,1 µM,73
CN(c1nccc(-c2cnn3ncccc23)n1)C1CC1,binding,,1 µM,100
COCCOc1nc(-c2ccc(Cl)nc2)nc2c1CN(C(=O)c1ncn3ccccc13)CC2,cell-free assay,competition with immobilised ligand,0.1 µM,100
F[C@@H]1CCN(c2nccc(-c3cnn4ncccc34)n2)C1,binding,,1 µM,89
FC(F)(F)c1ccc2c(c1)nc(-c1cccnc1)n2C1CC1,cell-free assay,competition with immobilised ligand,1 µM,94
COc1cnc(Nc2cccc(S(N)(=O)=O)c2)nc1N1CCN(c2ccccc2)C(=O)C1,binding,competition with immobilised ligand,1 µM,13
C[C@@H]1CCN(c2nccc(-c3cnn4ncccc34)n2)C1,binding,,1 µM,20
O=C(N1CCS(=O)(=O)CC1)N1C[C@H](c2ccc(OC(F)(F)F)cc2)C[C@H](c2nc(C3CC3)no2)C1,cell-free assay,competition with immobilised ligand,1 µM,100
CN(C)c1ncc(F)c(-c2cnn3ncccc23)n1,binding,,1 µM,100
FC(F)(F)Oc1cccc(-c2cnc3ccc(-c4ccncc4)nn23)c1,binding,competition with immobilised ligand,5 µM,0.05
O=C(c1ccc(Nc2ncc(Cl)c(-c3ccc(Cl)s3)n2)cc1)N1CCC(N2CCCC2)CC1,binding,competition with immobilised ligand,1 µM,100
CC(C)CC(=O)N1CCc2nc(-c3ccc(Br)cc3)nc(N(C)Cc3ccccc3)c2C1,cell-free assay,competition with immobilised ligand,0.1 µM,100
N[C@H]1CCN(c2nccc(-c3cnn4ncccc34)n2)C1,binding,,1 µM,100
CNC(=O)Nc1ccc2c(c1)[C@@]1(CC2)OC(=O)N(CC(=O)N(Cc2ccc(F)cc2)[C@@H](C)C(F)(F)F)C1=O,cell-free assay,competition with immobilised ligand,1 µM,71
Cc1cnn2ncc(-c3ccnc(N(C)C)n3)c2c1,binding,,1 µM,56
O=C(Nc1c[nH]nc1C(=O)NC1CCNCC1)c1cc(F)cc(F)c1,binding,competition with immobilised ligand,1 µM,100
O=C(NCCCN1CCOCC1)c1ccc(Nc2nccc(-c3cc4ccccc4s3)n2)cc1,binding,competition with immobilised ligand,1 µM,45
CN(C)c1nccc(-c2cnc3ncccn23)n1,binding,,1 µM,79
C=CC(=O)N1CCC(C(=O)NCC(=O)N2CCN(c3nc(-c4cnc(N)nc4C(F)F)nc(N4CCOCC4)n3)CC2)CC1,binding,competition with immobilised ligand,1 µM,100
